Test results reported in ChEMBL document CHEMBL4480452, “Molecular recognition of a branched peptide with HIV-1 Rev Response Element (RRE) RNA” (Bioorg Med Chem, 2019).
Active and inactive are the calls of the source. No cut-off for these calls is given here.

Experiments:
[1] = molecular target: Rev responsive element (RRE) RNA; experiment: Binding affinity to HIV-1 rev response element SL-IIB RNA by 2-Aminopurine-based fluorescence spectrophotometric analysis; assay type: nucleic-acid assay, Human immunodeficiency virus 1
[2] = system: Rev responsive element (RRE) RNA; experiment: Binding affinity to SL1 and SL2 regions of 234 nucleotide long HIV-1 NL4-3 rev response element RNA by SHAPE-MaP technology assay; assay type: nucleic-acid assay; details: Human immunodeficiency virus 1
Procedure, shortened: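 234-nt RRE RNA (5 pmol), renatured then folded at 37 °C for 15 min (70 mM Tris pH 8.0, 180 mM KCl, 8 mM MgCl2, 5% glycerol). Peptide added at 1:1 or 1:10 RNA:peptide for 15 min at 37 °C, then 1M7 for 5 min at 37 °C, with DMSO and denaturing controls. Read by MaP reverse transcription, PCR and sequencing; reactivity compared by nucleotide position.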

[3] = molecular target: Rev responsive element (RRE) RNA; experiment: Binding affinity to HIV-1 rev response element SL-IIB RNA in presence of 10 times TAR RNA by 2-Aminopurine-based fluorescence spectrophotometric analysis; assay type: nucleic-acid assay, Human immunodeficiency virus 1
Procedure, shortened: (§1)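 Same 2-AP titration, run with 10-fold excess of unlabeled competitor nucleic acid. Conditions: 0.1 μM refolded 2-AP RRE SL-IIB RNA, peptide 0–20 μM, pH 7.0 phosphate/KCl/MgCl2 buffer, ex 310 / em 372 nm. Kd from Hill fit, at least duplicate, SD.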

[4] = system: Rev responsive element (RRE) RNA; experiment: Binding affinity to internal loop and upper stem/ apical loop regions of 5-32P-labeled HIV-1 NL4-3 rev response element SL-IIB RNA by RNases A and V1 based RNase protection assay; assay type: nucleic-acid assay; details: Human immunodeficiency virus 1
Procedure, shortened: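 5′-32P-labeled RRE SL-IIB (10 nM) with 200 nM unlabeled RNA, refolded at 95 °C for 3 min and snap-cooled. Incubated with peptide (0–20 μM) on ice for 4 h in 10 mM Tris pH 7, 100 mM KCl, 10 mM MgCl2. Digested on ice with RNase V1 (0.002 U, 10 min) or RNase A (20 ng, 1 h). Cleavage read on 12% denaturing PAGE by autoradiography.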

[5] = molecular target: Rev responsive element (RRE) RNA; experiment: Binding affinity to HIV-1 rev response element SL-IIB RNA in presence of 10 times no bulge RRE RNA by 2-Aminopurine-based fluorescence spectrophotometric analysis; assay type: nucleic-acid assay, Human immunodeficiency virus 1; procedure, shortened: as §1
[6] = system: Rev responsive element (RRE) RNA; experiment: Binding affinity to HIV-1 NL4-3 5-32P-labeled rev response element SL-IIB RNA by RNases A and V1 based RNase protection assay; details: Human immunodeficiency virus 1
[7] = molecular target: Rev responsive element (RRE) RNA; experiment: Binding affinity to HIV-1 rev response element SL-IIB RNA in presence of 10 times RRE DNA by 2-Aminopurine-based fluorescence spectrophotometric analysis; assay type: nucleic-acid assay, Human immunodeficiency virus 1; procedure, shortened: as §1

Row | SMILES | Kd [1] | further results
1 | N=C(N)N[C@@H]1C[C@@H](C(=O)NCCN(CC(=O)N[C@@H](CCCCNC(=O)c2ccc(B(O)O)cc2)C(=O)N[C@@H](Cc2ccc(O)cc2)C(N)=O)C(=O)Cn2cnc3c(=O)[nH]c(N)nc32)N(C(=O)[C@H](CCCCNC(=O)[C@@H]2C[C@@H](NC(=N)N)CN2C(=O)[C@H]2C[C@@H](NC(=O)[C@@H]3C[C@@H](NC(=N)N)CN3)CN2)NC(=O)[C@@H]2C[C@@H](NC(=N)N)CN2C(=O)[C@H]2C[C@@H](NC(=O)[C@@H]3C[C@@H](NC(=N)N)CN3)CN2)C1 | 630 nM | –
2 | N=C(N)N[C@@H]1C[C@@H](C(=O)N2C[C@H](N)C[C@@H]2C(=O)N[C@@H](Cc2ccc(O)cc2)C(N)=O)N(C(=O)[C@H]2C[C@@H](N)CN2C(=O)[C@H](CCCCNC(=O)[C@H]2C[C@@H](N)CN2C(=O)[C@@H]2C[C@@H](NC(=N)N)CN2C(=O)[C@H]2C[C@@H](N)CN2)NC(=O)[C@H]2C[C@@H](N)CN2C(=O)[C@@H]2C[C@@H](NC(=N)N)CN2C(=O)[C@H]2C[C@@H](N)CN2)C1 | 720 nM | –
3 | N=C(N)N[C@@H]1C[C@@H](C(=O)N2C[C@H](NC(=N)N)C[C@H]2C(=O)N[C@@H](CCCCNC(=O)c2cnccn2)C(=O)N[C@@H](Cc2ccc(O)cc2)C(N)=O)N(C(=O)[C@H](CCCCNC(=O)[C@H](CCCCNC(=O)c2cnccn2)NC(=O)[C@H]2C[C@@H](NC(=O)[C@@H]3C[C@@H](NC(=N)N)CN3)CN2)NC(=O)[C@H](CCCCNC(=O)c2cnccn2)NC(=O)[C@H]2C[C@@H](NC(=O)[C@@H]3C[C@@H](NC(=N)N)CN3)CN2)C1 | 1300 nM | –
4 | N=C(N)N[C@@H]1C[C@@H](C(=O)N[C@H]2CN[C@@H](C(=O)N[C@@H](Cc3ccc(O)cc3)C(N)=O)C2)N(C(=O)CN(CCNC(=O)[C@H](CCCCNC(=O)[C@@H]2C[C@@H](NC(=N)N)CN2C(=O)[C@H]2C[C@@H](N)CN2C(=O)[C@@H](N)CCCCNC(=O)c2cnccn2)NC(=O)[C@@H]2C[C@@H](NC(=N)N)CN2C(=O)[C@H]2C[C@@H](N)CN2C(=O)[C@@H](N)CCCCNC(=O)c2cnccn2)C(=O)Cn2cnc3c(=O)[nH]c(N)nc32)C1 | 1110 nM | –
5 | N=C(N)N[C@H]1CN[C@H](C(=O)N2C[C@H](N)C[C@@H]2C(=O)NCCN(CC(=O)NCCCC[C@H](NC(=O)CN(CCNC(=O)[C@H]2C[C@@H](N)CN2C(=O)[C@@H]2C[C@@H](NC(=N)N)CN2)C(=O)Cn2cnc3c(=O)[nH]c(N)nc32)C(=O)NCCN(CC(=O)N[C@@H](CCCCNC(=O)c2cnccn2)C(=O)N[C@@H](CCCCNC(=O)c2ccc(B(O)O)cc2)C(=O)N[C@@H](Cc2ccc(O)cc2)C(N)=O)C(=O)Cn2cnc3c(=O)[nH]c(N)nc32)C(=O)Cn2cnc3c(=O)[nH]c(N)nc32)C1 | 1180 nM | –
6 | N=C(N)N[C@H]1CN[C@H](C(=O)N[C@H]2CN[C@@H](C(=O)N[C@@H](Cc3cccc4ccccc34)C(=O)NCCCC[C@H](NC(=O)[C@H](Cc3cccc4ccccc34)NC(=O)[C@H]3C[C@@H](NC(=O)[C@@H]4C[C@@H](NC(=N)N)CN4)CN3)C(=O)NCCN(CC(=O)NCCN(CC(=O)N[C@@H](Cc3cccc4ccccc34)C(=O)N[C@@H](Cc3ccc(O)cc3)C(N)=O)C(=O)Cn3cnc4c(=O)[nH]c(N)nc43)C(=O)Cn3cnc4c(=O)[nH]c(N)nc43)C2)C1 | 660 nM | –
7 | N=C(N)N[C@@H]1C[C@@H](C(=O)NCCCC[C@H](NC(=O)[C@@H]2C[C@@H](NC(=N)N)CN2C(=O)[C@H]2C[C@@H](N)CN2C(=O)[C@@H]2C[C@@H](NC(=N)N)CN2)C(=O)N[C@@H](CCCCNC(=O)c2cnccn2)C(=O)N[C@@H](CCCCNC(=O)c2cnccn2)C(=O)NCCN(CC(=O)N[C@@H](Cc2ccc(O)cc2)C(N)=O)C(=O)Cn2cnc3c(=O)[nH]c(N)nc32)N(C(=O)[C@H]2C[C@@H](N)CN2C(=O)[C@@H]2C[C@@H](NC(=N)N)CN2)C1 | 1120 nM | –
8 | N=C(N)N[C@@H]1C[C@@H](C(=O)NCCN(CC(=O)N[C@@H](CCCCNC(=O)c2ccc(B(O)O)cc2)C(=O)N[C@@H](Cc2ccc(O)cc2)C(N)=O)C(=O)Cn2cnc3c(=O)[nH]c(N)nc32)N(C(=O)[C@H](CCCCNC(=O)[C@@H]2C[C@@H](NC(=N)N)CN2C(=O)[C@@H]2C[C@@H](NC(=N)N)CN2C(=O)[C@H]2C[C@@H](N)CN2)NC(=O)[C@@H]2C[C@@H](NC(=N)N)CN2C(=O)[C@@H]2C[C@@H](NC(=N)N)CN2C(=O)[C@H]2C[C@@H](N)CN2)C1 | 400 to 410 nM | Activity [2]: Active; Kd [3]: 3.52 µM; Activity [4]: Active; Kd [5]: 1140 nM; Activity [6]: Active; Kd [7]: 1480 nM
